Calls of active or inactive are those of the source. Unless noted, the rule behind the calls is not given here.
How the values were obtained:
[1] = Inhibition of quorum sensing system in Pseudomonas aeruginosa PAO1 MH602 harboring lasB promoter fused with GFP-ASV assessed as reduction in GFP-ASV reporter protein expression at 9.8 uM measured every 30 mins relative to control
In short: (§1)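 P. aeruginosa PAO1 carrying a PlasB::gfp(ASV) fusion plasmid, which makes its own AHL signals, incubated with compounds at 88.8, 29.6, 9.9, 3.3 or 1.0 μM. GFP fluorescence (RFU) read every half hour. Percent QS inhibition is the percent RFU difference between sample and untreated control, taken at the time point when control fluorescence peaks.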

Pseudomonas aeruginosa [2] = experiment: Antibacterial activity against Pseudomonas aeruginosa PAO1 MH602 harboring lasB promoter fused with GFP-ASV assessed as growth inhibition at 88 uM measured every 30 mins by GFP-ASV reporter gene assay; type: organism-based; settings: pseudomonas aeruginosa, in vivo, 0.5 h, 88 µM
In short: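 Cell growth of the PAO1 PlasB::gfp(ASV) reporter strain tracked as OD600 every half hour during compound incubation, alongside GFP readings. Growth is compared against the untreated control.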

[3] = Inhibition of quorum sensing system in Pseudomonas aeruginosa PAO1 MH602 harboring lasB promoter fused with GFP-ASV assessed as reduction in GFP-ASV reporter protein expression measured every 30 mins; in short: as §1
Pseudomonas aeruginosa [4] = experiment: Antibacterial activity against Pseudomonas aeruginosa PAO1 assessed as inhibition of biofilm formation at 150 uM after 6 hrs by crystal violet staining assay relative to control; type: functional; settings: for inhibition at 150 µM: PAO1, 6 h
[5] = Inhibition of quorum sensing system in Pseudomonas aeruginosa PAO1 MH602 harboring lasB promoter fused with GFP-ASV assessed as reduction in GFP-ASV reporter protein expression at 88 uM measured every 30 mins relative to control; in short: as §1
[6] = Inhibition of quorum sensing system in Pseudomonas aeruginosa PAO1 MH602 harboring lasB promoter fused with GFP-ASV assessed as reduction in GFP-ASV reporter protein expression at 3.2 uM measured every 30 mins relative to control; in short: as §1
[7] = Inhibition of quorum sensing system in Pseudomonas aeruginosa PAO1 MH602 harboring lasB promoter fused with GFP-ASV assessed as reduction in GFP-ASV reporter protein expression at 29 uM measured every 30 mins relative to control; in short: as §1
[8] = Induction of nitric oxide release in PBS buffer supplemented with L-cysteine, xanthine, xanthine oxidase assessed as nitrite release at 250 to 500 uM after 24 hrs by Griess assay; type: physicochemical
In short: (§2)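 Total NO release was quantified as nitrite with Griess reagent, which detects nitrite at ≥1 μM. Because of that limit, compounds were added at 250 μM and 500 μM.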

[9] = Inhibition of quorum sensing system in Pseudomonas aeruginosa PAO1 MH602 harboring lasB promoter fused with GFP-ASV assessed as reduction in GFP-ASV reporter protein expression at 266 uM measured every 30 mins relative to control
Pseudomonas aeruginosa [10] = experiment: Induction of nitric oxide-dependent nirS gene expression in Pseudomonas aeruginosa at 500 uM incubated for 2 hrs under dark condition by GFP reporter gene assay relative to untreated control; type: functional
Pseudomonas aeruginosa [11] = experiment: Antibacterial activity against Pseudomonas aeruginosa assessed as growth inhibition at 500 uM after 2 hrs by GFP reporter gene assay; type: organism-based; settings: in vivo
[12] = Induction of nitric oxide release in PBS buffer supplemented with L-cysteine, xanthine, xanthine oxidase assessed as nitrite release at 500 uM after 1 hr by Griess assay; type: physicochemical; in short: as §2

SMILES	inhibition [1]	Activity (Pseudomonas aeruginosa [2])	inhibition [3]	inhibition (Pseudomonas aeruginosa [4])	inhibition [5]	inhibition [6]	inhibition [7]	Activity [8]	inhibition [9]	Activity (Pseudomonas aeruginosa [10])	Activity (Pseudomonas aeruginosa [11])	inhibition at 150 µM (Pseudomonas aeruginosa [4])	Activity [12]	fold change (FC) (Pseudomonas aeruginosa [10])
CCCCCCCCCCCC(OC(=O)CC(=O)N1CCN(/[N+]([O-])=N/OC)CC1)C1=CC(=C(Br)Br)OC1=O (stereo not given)	inactive	Non-toxic	Dose-dependent effect	inactive	inactive	inactive	inactive	Not Active	40.9%	–	–	–	–	–
CCCCCCCCCCCC(O[N+](=O)[O-])C1=CC(=C(Br)Br)OC1=O (stereo not given)	inactive	Non-toxic	Dose-dependent effect	–	29%	inactive	inactive	–	67.3%	inactive	Non-toxic	73%	17.9 µM	–
CCCC(OC(=O)CO/N=[N+](\[O-])N1CCN(C(=O)OCC)CC1)C1=CC(=C(Br)Br)OC1=O (stereo not given)	4%	Non-toxic	Dose-dependent effect	inactive	41.5%	inactive	22.8%	Not Active	65.9%	–	–	–	–	–
CCCC(OC(=O)CO[N+](=O)[O-])C1=CC(=C(Br)Br)OC1=O (stereo not given)	23.2%	Non-toxic	Dose-dependent effect	–	72.9%	inactive	49.6%	–	88%	–	Non-toxic	61%	29 µM	2.5

Source: ChEMBL document CHEMBL3102710, “Design, synthesis, and evaluation of fimbrolide-nitric oxide donor hybrids as antimicrobial agents” (J Med Chem, 2013)
